In ChEMBL document CHEMBL1125525, “5'-Azido-delta 8-THC: a novel photoaffinity label for the cannabinoid receptor” (1992) one finds Inhibition, ED50 and Immobility data, which are given here for 2 compounds.

What all share (format): functional
The species entered for assay [1] is Mus musculus. In words: Percent inhibition measured in terms of the maximum possible effect (MPE)on latency by mouse tail-flick assay. In a few lines: (§1)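 Male ICR mice dosed intravenously; same animals scored for decreased locomotor activity (sedation), ring immobility (catalepsy), hypothermia and tail-flick antinociception. Dose-response data analysed by ANOVA; ED50 (mg/kg) with 95% confidence limits as potency, maximum effect as efficacy: percent inhibition of locomotion, change in °C for hypothermia, percent immobility for catalepsy, percent maximum possible effect on tail-flick latency.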
For orientation: Thermal pain tests record how soon the animal reacts.

The test system of assay [2] is Mus musculus. Briefly: Compound was evaluated by in vivo administration for Percent inhibition of locomotion in mice. The gist of the method:
as §1

The test system of assay [3] is Mus musculus. In words: Induction of ring immobility (catalepsy), measured by in vivo administration of drug in mouse. The gist of the method:
as §1

For assay [4], the species on record is Mus musculus. In words: Antinociception measured in terms of the maximum possible effect (MPE)on latency by mouse tail-flick assay. The gist of the method:
as §1

Assay [5] relates to Mus musculus. In words: Compound was evaluated by in vivo administration for its ability to produce hypothermia (change in temperature). In a few lines:
as §1

Assay [6] concerns Mus musculus. Briefly: Compound was evaluated by in vivo administration for its ability to produce sedation. The gist of the method: as §1
The test system of assay [7] is Mus musculus. In words: Compound was evaluated by in vivo administration for percent inhibition of locomotion in mice. The gist of the method:
as §1

With `CC1=CC[C@@H]2[C@@H](C1)c1c(O)cc(CCCCCN=[N+]=[N-])cc1OC2(C)C`, the Inhibition (in general, the share of the control response that was lost under treatment) in assay [1] stood at 100%; in assay [2], 73%. Moreover, the ED50 (in general, the dose at which the effect has come halfway, by size or by number of responders) came to 0.8 mg/kg in assay [3], 0.1 mg/kg in assay [4], 0.8 mg/kg in assay [5] and 0.2 mg/kg in assay [6]. The compound also came in with an Immobility in assay [3] of 57%.

For `CCCCCc1cc(O)c2c(c1)OC(C)(C)[C@@H]1CC=C(C)C[C@@H]21` [DELTA-8-TETRAHYDROCANNABINOL], the Inhibition in assay [1] is given as 100%; in assay [7] it was 79%. Besides, the values for the ED50 in assay [3], in assay [4] and in assay [6] were 5.2 mg/kg, 1.5 mg/kg and 1.9 mg/kg, respectively. Moreover, the Immobility in assay [3] was 58%.
